MC4R antag cAMP: blocks human MC4R cAMP signaling. MC4R-expressing cells, MTII-stimulated cAMP, LANCE TR-FRET. inhibition, % at 6.5 µM. actives 0.48% (n = 360,000);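 active means inhibition above its plate's cutoff, the mean of tested wells on that plate plus 3 SD, cut at about 29% in these data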
Target sequence (P32245 whole entry, looked up): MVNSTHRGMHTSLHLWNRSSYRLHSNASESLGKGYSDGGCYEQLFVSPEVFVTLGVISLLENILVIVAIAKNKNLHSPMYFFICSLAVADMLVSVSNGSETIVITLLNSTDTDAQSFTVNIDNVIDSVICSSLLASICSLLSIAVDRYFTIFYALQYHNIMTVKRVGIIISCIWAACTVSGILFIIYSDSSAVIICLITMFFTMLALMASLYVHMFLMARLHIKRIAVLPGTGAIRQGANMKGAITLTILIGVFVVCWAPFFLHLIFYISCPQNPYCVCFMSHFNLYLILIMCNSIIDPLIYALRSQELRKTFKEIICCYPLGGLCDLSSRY
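System – human MC4R-expressing U2OS cells · Also added – Melanotan II · Dosing – one concentration, 6.5 µM nominal · Timing – 30-min compound, 1-h challenge, 1-h detection, room temperature · Measured by – Eu-cAMP/anti-cAMP TR-FRET, emission 671 nm · Replicates – singlicate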
EBI2 antag: antagonists of human EBI2 receptor. P32249. actives 0.81% (n = 360,000). EBI2 beta-arrestin recruitment, luminescence, 7a,25-OHC stimulated. AID 651636. inhibition, % at 5 µM; in the data active means inhibition above about 38%;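 further: enzyme fragment complementation signal reports receptor beta-arrestin coupling in cells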
Target sequence (P32249 whole entry, looked up, the tested form may be a part): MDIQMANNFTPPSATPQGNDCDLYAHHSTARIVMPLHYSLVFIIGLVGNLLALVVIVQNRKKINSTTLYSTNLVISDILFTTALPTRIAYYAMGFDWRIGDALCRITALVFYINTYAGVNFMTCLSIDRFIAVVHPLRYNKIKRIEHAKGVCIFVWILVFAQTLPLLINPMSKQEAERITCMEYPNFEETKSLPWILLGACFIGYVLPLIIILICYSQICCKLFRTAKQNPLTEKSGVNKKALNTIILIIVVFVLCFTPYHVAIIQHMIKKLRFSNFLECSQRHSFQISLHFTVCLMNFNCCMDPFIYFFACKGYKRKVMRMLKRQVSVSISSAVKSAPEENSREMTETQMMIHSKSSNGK
MC4R barr agon: human MC4R agonism via beta-arrestin. P32245. U2OS MC4R beta-arrestin complementation, luminescence; percent of melanotan II response, DMSO zero. activation, % at 8.9 µM. actives 0.98% (n = 360,000). AID 540308;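 active means activation above a per-plate cutoff, the mean activation of sample wells on that plate plus 3 SD, cut at about 8% in these data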
Exocytosis inh: lytic granule exocytosis inhibition. actives 0.66% (n = 360,000). TALL-104 LAMP-1 surface exposure, flow cytometry; cells stimulated with thapsigargin and PMA. AID 651702. inhibition, % at 10 µM;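 active means inhibition above about 55%, limit read from the data; inconclusive means no clear call, values can overlap the other calls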
Myeloid diff MLP: compounds promoting myeloid differentiation | ER-HoxA9 myeloid progenitors, lysozyme-GFP differentiation, flow cytometry | actives 1% (n = 360,000) | AID 624256 | calls only at 10 µM;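 active means normalized GFP-positive differentiation at or above the plate's own cutoff, the solvent-only control mean plus 3 SD; inconclusive means no clear call, values can overlap the other calls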;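 further: cells exposed to compound for four days before flow analysis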
U2OS cAMP counter: counter-screen for MC4R antagonists: nonselective cAMP signaling inhibitors | shares compounds with MC4R antag cAMP | parental U2OS, forskolin cAMP, LANCE TR-FRET | inhibition, % at 6.5 µM | actives 26% (n = 1,600);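 active means mean inhibition over triplicates above the low-control well mean plus 3 SD, set per campaign, cut at about 13% in these data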;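 further: signal is single emission at 671 nm which falls as cellular cAMP rises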
MC4R antag conf: human MC4R cAMP antagonism confirmation; shares compounds with MC4R antag cAMP; actives 27% (n = 1,600); MC4R-expressing cells, MTII-stimulated cAMP, TR-FRET; inhibition, % at 6.5 µM; in the data active means inhibition above about 29%
Large screens that a line does not name were inactive (follow-up assays come after a bar, where shown). Compounds with a hit are over-represented: about 3.7% of the library has one in this group of screens.

COc1ccc(CS(=O)(=O)/C(Cl)=C(/Cl)C(=O)Nc2ccc(OC)nc2)cc1	MC4R antag cAMP 44.0, EBI2 antag 72.0, Exocytosis inh 84.4, Myeloid diff MLP inconclusive | U2OS cAMP counter 33.2 | MC4R antag conf 37.4
Cc1cc(N2CCCC2=O)ccc1S(=O)(=O)Nc1c(C)nn(C)c1C	MC4R antag cAMP 33.7 | U2OS cAMP counter inactive | MC4R antag conf inactive
CCN1C(=O)/C(=C/c2ccc(OCc3ccc(C(=O)O)cc3)c(Cl)c2)NC1=S	none
CCN(CC)C(=O)C(=O)N/N=C/c1ccc(F)cc1	none
C[C@H](CO)N1C[C@H](C)[C@@H](CN(C)CC2CCCCC2)Oc2c(NS(=O)(=O)c3cccs3)cccc2C1=O	none
O=C(O)c1cc(-c2ccc(Br)s2)nc2ccccc12	MC4R antag cAMP active (no result: Myeloid diff MLP) | U2OS cAMP counter 185 | MC4R antag conf active
CCSC(=O)N1c2ccc(OC)cc2C=CC1C#N (centres undefined)	none (no result: Myeloid diff MLP)
CC1(c2nnc(-c3cccc(Cl)c3)o2)CC(c2ccc(OC(F)(F)F)cc2)=NO1 (centres undefined)	none
CN(C)c1ccc(S(=O)(=O)NCC(=O)NCc2ccccc2)cc1[N+](=O)[O-]	none
CCOC(=O)C1CCCN(C(=O)c2cccnc2Oc2ccccc2)CC1 (centres undefined)	none
CC1(C)S[C@@H]2[C@H](NC(=O)[C@H](N)c3ccc(O)cc3)C(=O)N2[C@H]1C(=O)O	none
Cc1cc(NC(=O)COC(=O)CNS(=O)(=O)c2ccc(C)c(C)c2)no1	MC4R antag cAMP 47 | U2OS cAMP counter 14 | MC4R antag conf 30
O=C1c2ccccc2C(c2nnnn2-c2ccc3c(c2)OCCO3)N1CCCn1ccnc1 (centres undefined)	none (no result: MC4R antag cAMP, MC4R barr agon)
CCC(C)CN1C(=O)CN(S(C)(=O)=O)CC1(C)C(=O)Nc1c(C)cccc1C (centres undefined)	none (no result: MC4R antag cAMP, MC4R barr agon)
CC(C)CCN1C(=O)c2ccccc2C1c1nnnn1-c1ccc2c(c1)OCCO2 (centres undefined)	none (no result: MC4R antag cAMP, MC4R barr agon)
O=C(CNS(=O)(=O)c1ccc2ccccc2c1)OCc1nnc(-c2ccccc2)o1	MC4R antag cAMP 35 | U2OS cAMP counter 17 | MC4R antag conf 35
COc1ccc(S(=O)(=O)N(C)C)cc1NC(=O)COC(=O)c1nn(C)c(=O)c2ccccc12	MC4R antag cAMP 33.7 | U2OS cAMP counter inactive | MC4R antag conf inactive
O=C(CS(=O)c1ccc(C(F)(F)F)cc1[N+](=O)[O-])Oc1ccccc1 (centres undefined)	MC4R antag cAMP 49, Exocytosis inh 56 | U2OS cAMP counter inactive | MC4R antag conf 34
C/C(CC(=O)Nc1cccc(Cl)c1Cl)=N\NC(=O)c1ccccc1C	MC4R antag cAMP 29 | U2OS cAMP counter inactive | MC4R antag conf inactive
Cc1csc(NC(=O)CSc2nc3sc(C)c(C)c3c(=O)[nH]2)n1	none
Cc1nc(C(C)NC(=O)CCc2nnc(CCCc3ccccc3)o2)c(C)s1 (centres undefined)	none
COC(=O)c1ccc2c(=O)[nH]c(CCl)nc2c1	MC4R antag cAMP 29.5 | U2OS cAMP counter inactive | MC4R antag conf inactive
COc1ccc(C(=O)N/C(=C\c2ccc3c(c2)OCO3)C(=O)NCCc2nc3ccccc3[nH]2)cc1	MC4R antag cAMP 29.0 | U2OS cAMP counter inactive | MC4R antag conf inactive
O=S(=O)(c1ccc(Cl)c(NC(=S)Nc2cccc(O)c2)c1)N1CCOCC1	none
COc1ccc(C2=NN(C(=O)CSC3=NN4CCCC(=O)N=C4S3)C(c3cccc(OC)c3OC)C2)cc1 (centres undefined)	none
COc1ccc([C@H]2CC(=O)C=C(c3cccc(OC)c3OC)C2)cc1OC	none
Clc1ccc(-c2nnc3n2CCCCS3)cc1	MC4R antag cAMP 35 | U2OS cAMP counter inactive | MC4R antag conf inactive
Cc1ccc(S(=O)(=O)NCC(=O)OC(C)C(=O)Nc2ncc(Cl)cc2Cl)cc1 (centres undefined)	MC4R antag cAMP 31 | U2OS cAMP counter 14 | MC4R antag conf inactive
Cc1nn(CC(=O)N2CCN(c3cccc(C(F)(F)F)c3)CC2)c(=O)c2cccn12	none
COc1cccc(C(NC(C)=O)c2nc(-c3cccc(C(C)C)c3)cs2)c1 (centres undefined)	none
N#CCCN(C(=O)COC(=O)c1cc(S(=O)(=O)N2CCOCC2)ccc1Cl)c1ccc(F)cc1	none
COC(=O)c1ccc(OC(=O)CS(=O)c2ccccc2[N+](=O)[O-])cc1 (centres undefined)	none
Cc1ccc(Cn2ccsc2=NC(=O)COC(=O)c2ccc(NC(=O)CC#N)cc2)cc1	none
CC[C@@H](C)[C@H](N)C(=O)NC[C@H]1O[C@@H](n2cnc3c(N)ncnc32)[C@H](O)[C@@H]1O	none
COCCn1c(=O)[nH]c2cc(C(=O)Nc3ccc(OC)c(Cl)c3)ccc2c1=O	none
Clc1ccc2nc(-c3ccccc3)c(CN3CCOCC3)n2c1	none
CCOc1ccc(S(=O)(=O)NN2Cc3ccccc3C2=N)cc1	none
Cc1cc(C)c(/C=N/n2c(C)cc(C)c(C#N)c2=O)c(C)c1	MC4R antag cAMP 29 | U2OS cAMP counter inactive | MC4R antag conf inactive
Cc1ccc(S(=O)(=O)N2CCCCC2)cc1NC(=O)COC(=O)CNC(=O)c1cc(Cl)cc([N+](=O)[O-])c1	MC4R antag cAMP 31 | U2OS cAMP counter inactive | MC4R antag conf inactive
CCOC(=O)c1cc(-c2csc(-c3ccc(C(F)(F)F)cc3)n2)on1	MC4R antag cAMP 37 | U2OS cAMP counter inactive | MC4R antag conf inactive
C[C@H](NC(=O)c1[nH]cnc1C(=O)Nc1ccc(CNC(=O)OC(C)(C)C)cc1)C(=O)OCc1ccccc1	MC4R antag cAMP 29, Myeloid diff MLP inconclusive | U2OS cAMP counter inactive | MC4R antag conf inactive
COC(=O)c1cc(C(=O)NCc2ccccc2)c(=O)[nH]c1C	MC4R antag cAMP 30.3 | U2OS cAMP counter inactive | MC4R antag conf inactive
Cc1ccc2nc(N(CCCN(C)C)C(=O)CCc3ccccc3)sc2c1	none
O=c1cc(C(F)(F)F)[nH]c2c(OC(F)(F)F)cccc12	none
CS(=O)c1nc(-c2ccc(Br)cc2)cc(-c2ccccc2)c1C#N (centres undefined)	MC4R antag cAMP 57.0, EBI2 antag 63.9, Myeloid diff MLP inconclusive | U2OS cAMP counter inactive | MC4R antag conf 65.7
O=[N+]([O-])c1cc(-c2nc(-c3ccncc3)no2)ccc1Cl	MC4R antag cAMP 39 | U2OS cAMP counter 18 | MC4R antag conf 47
CC(CCc1ccccc1)NC(=O)CN1CCSc2ccccc21 (centres undefined)	MC4R antag cAMP 31 | U2OS cAMP counter inactive | MC4R antag conf inactive
O=C(O)COc1ccc(/C=C/c2ccc3cccc([N+](=O)[O-])c3n2)cc1	none

Screens (PubChem BioAssay)
